In brackets after ≈: the same amount, converted by molar mass. Activity calls are given as the source filed them. No cut-off for these calls is given here.
Legend:
[1] = test system: Staphylococcus aureus; assay: Antibacterial activity against methicillin-resistant Staphylococcus aureus 33921 infected in in vitro pharmacokinetic model assessed as reduction in viable count at 750 mg, iv every 8 hrs measured after 12 hrs using 10^6 CFU/ml inoculum; format: functional
Method in brief: (§1)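 Single-compartment dilutional in vitro PK model, 10% Mueller-Hinton broth, 37°C, stirred, dilution 132 ml/h. […] Inoculum 10^6 CFU/ml (added 45 min pre-dose) or 10^8 CFU/ml (run overnight). Viable counts by spiral plating, beta-lactamase neutralization, detection limit 10^2 CFU/ml. At least triplicate.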

[2] = test system: Staphylococcus aureus; assay: Antibacterial activity against methicillin-resistant Staphylococcus aureus 33827 infected in in vitro pharmacokinetic model assessed as reduction in viable count at 750 mg, iv every 8 hrs measured after 36 hrs using 10^6 CFU/ml inoculum; format: functional; method in brief: as §1
[3] = test system: Staphylococcus aureus; assay: Antibacterial activity against methicillin-resistant Staphylococcus aureus 33820 assessed as viable count at 2 times of MIC after 24 hrs using 10^6 CFU/ml inoculum; format: functional, organism-based
[4] = test system: Staphylococcus aureus; assay: T>MIC for static effect in methicillin-sensitive Staphylococcus aureus 5956 in in vitro pharmacokinetic model after 24 hrs using 10^6 CFU/ml inoculum; format: functional
[5] = test system: Staphylococcus aureus; assay: Antibacterial activity against methicillin-resistant Staphylococcus aureus 33922 infected in in vitro pharmacokinetic model assessed as time required to 99% killing at 1500 mg, iv every 8 hrs using 10^8 CFU/ml inoculum; format: functional
[6] = test system: Staphylococcus aureus; assay: Antibacterial activity against methicillin-resistant Staphylococcus aureus 33921 infected in in vitro pharmacokinetic model assessed as reduction in viable count at 1500 mg, iv every 8 hrs measured after 48 hrs using 10^6 CFU/ml inoculum; format: functional; method in brief: as §1
[7] = test system: Staphylococcus aureus; assay: Antibacterial activity against methicillin-resistant Staphylococcus aureus 33829 by 10% MH broth method; format: functional
Method in brief: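 MIC by CLSI broth dilution, or by broth dilution in 10% Mueller-Hinton broth at nondoubling dilutions.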

[8] = test system: Staphylococcus aureus; assay: AUBKC (0 to 24 hrs) in methicillin-resistant Staphylococcus aureus 33921 infected in in vitro pharmacokinetic model at 1500 mg, iv every 8 hrs using 10^6 CFU/ml inoculum; format: functional
Method in brief: (§2)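 Single-compartment dilutional in vitro PK model at 37°C in 10% Mueller-Hinton broth, stirred, flow 132 ml/h. […] Inoculum 10^6 CFU/ml added 45 min before dosing, or 10^8 CFU/ml run overnight. Viable counts with β-lactamase neutralisation. AUBKC by log-linear trapezoidal rule, at least triplicate.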

[9] = test system: Staphylococcus aureus; assay: AUBKC (0 to 48 hrs) in methicillin-sensitive Staphylococcus aureus 5956 infected in in vitro pharmacokinetic model at 750 mg, iv every 8 hrs using 10^6 CFU/ml inoculum; format: functional
[10] = test system: Staphylococcus aureus; assay: T>MIC for 2-log drop in count in methicillin-sensitive Staphylococcus aureus 5956 in in vitro pharmacokinetic model after 24 hrs using 10^8 CFU/ml inoculum; format: functional
Method in brief: (§3)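 Dose-ranging: 7–13 simulated regimens per strain giving T>MIC of 0–100% (MIC from 10% MHB), at 106 or 10^8 CFU/ml as stated.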

[11] = test system: Staphylococcus aureus; assay: Antibacterial activity against methicillin-resistant Staphylococcus aureus 33922 infected in in vitro pharmacokinetic model assessed as time required to 99% killing at 750 mg, iv every 8 hrs using 10^8 CFU/ml inoculum; format: functional
[12] = test system: Staphylococcus aureus; assay: T>MIC for 1-log drop in count in methicillin-resistant Staphylococcus aureus 33815 in in vitro pharmacokinetic model after 24 hrs using 10^8 CFU/ml inoculum; format: functional
[13] = test system: Staphylococcus aureus; assay: T>MIC for 3-log drop in count in methicillin-resistant Staphylococcus aureus 33827 in in vitro pharmacokinetic model after 24 hrs using 10^6 CFU/ml inoculum; format: functional
[14] = Plasma protein binding in human; format: ADME, cell-free; conditions: read-out: PPB
[15] = test system: Staphylococcus aureus; assay: Antibacterial activity against methicillin-resistant Staphylococcus aureus 33921 infected in in vitro pharmacokinetic model assessed as reduction in viable count at 750 mg, iv every 8 hrs measured after 24 hrs using 10^6 CFU/ml inoculum; format: functional
[16] = test system: Staphylococcus aureus; assay: AUBKC (0 to 24 hrs) in methicillin-resistant Staphylococcus aureus 33815 infected in in vitro pharmacokinetic model at 1500 mg, iv every 8 hrs using 10^8 CFU/ml inoculum; format: functional; method in brief: as §2
[17] = test system: Staphylococcus aureus; assay: Antibacterial activity against methicillin-resistant Staphylococcus aureus 33829 infected in in vitro pharmacokinetic model assessed as time required to 99.9% killing at 1500 mg, iv every 8 hrs using 10^6 CFU/ml inoculum; format: functional; method in brief: as §1
[18] = test system: Staphylococcus aureus; assay: AUBKC (0 to 24 hrs) in methicillin-resistant Staphylococcus aureus 33827 infected in in vitro pharmacokinetic model at 1500 mg, iv every 8 hrs using 10^6 CFU/ml inoculum; format: functional; method in brief: as §2
[19] = test system: Staphylococcus aureus; assay: T>MIC for 1-log drop in count in methicillin-resistant Staphylococcus aureus 33922 in in vitro pharmacokinetic model after 24 hrs using 10^8 CFU/ml inoculum; format: functional
[20] = test system: Staphylococcus aureus; assay: Antibacterial activity against methicillin-resistant Staphylococcus aureus 33922 infected in in vitro pharmacokinetic model assessed as reduction in viable count at 750 mg, iv every 8 hrs measured after 48 hrs using 10^6 CFU/ml inoculum; format: functional
[21] = test system: Staphylococcus aureus; assay: AUBKC (0 to 48 hrs) in methicillin-resistant Staphylococcus aureus 33827 infected in in vitro pharmacokinetic model at 1500 mg, iv every 8 hrs using 10^8 CFU/ml inoculum; format: functional; method in brief: as §2
[22] = test system: Staphylococcus aureus; assay: Antibacterial activity against methicillin-resistant Staphylococcus aureus 33815 infected in in vitro pharmacokinetic model assessed as time required to 99% killing at 1500 mg, iv every 8 hrs using 10^6 CFU/ml inoculum; format: functional
[23] = test system: Staphylococcus aureus; assay: Antibacterial activity against methicillin-resistant Staphylococcus aureus 33815 infected in in vitro pharmacokinetic model assessed as reduction in viable count at 1500 mg, iv every 8 hrs measured after 36 hrs using 10^8 CFU/ml inoculum; format: functional
Method in brief: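 PK model at 37°C in 10% MHB. […] A 0.5 McFarland suspension (1 ml) was added and the model run overnight to reach 10^8 CFU/ml before dosing. Counts were spiral-plated on nutrient agar with β-lactamase. Change in log CFU/ml was measured from time 0; at least triplicate.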

[24] = test system: Staphylococcus aureus; assay: T>MIC for 2-log drop in count in methicillin-sensitive Staphylococcus aureus 5956 in in vitro pharmacokinetic model after 24 hrs using 10^6 CFU/ml inoculum; format: functional
[25] = test system: Staphylococcus aureus; assay: Antibacterial activity against methicillin-resistant Staphylococcus aureus 33921 infected in in vitro pharmacokinetic model assessed as reduction in viable count at 1500 mg, iv every 8 hrs measured after 24 hrs using 10^6 CFU/ml inoculum; format: functional; method in brief: as §1
[26] = test system: Staphylococcus aureus; assay: Antibacterial activity against methicillin-sensitive Staphylococcus aureus 5956 assessed as viable count at 2 times of MIC after 24 hrs using 10^6 CFU/ml inoculum; format: functional, organism-based
[27] = test system: Staphylococcus aureus; assay: T>MIC for 4-log drop in count in methicillin-sensitive Staphylococcus aureus 5956 in in vitro pharmacokinetic model after 24 hrs using 10^6 CFU/ml inoculum; format: functional; method in brief: as §3
[28] = test system: Staphylococcus aureus; assay: T>MIC in methicillin-resistant Staphylococcus aureus 33815 infected in vitro pharmacokinetic model at 1500 mg, iv every 8 hrs; format: functional

In the case of `C[C@@H](O)[C@H]1C(=O)N2C(C(=O)O)=C(S[C@H]3C[C@@H](C(=O)N4CC[C@H](NC(=O)CNC(=N)N)C4)N(C)C3)[C@H](C)[C@H]12` [TOMOPENEM], the log10CFU/ml [1] is reported as 3.6, the log10CFU/ml [2] is reported as 3.7 and the Activity [3] is reported as “inactive”. The “fT>MIC” value [4] was 6%, the Time [5] was 16 h and the log10CFU/ml [6] was 3.7. The MIC [7] was 0.5 µg/mL (≈ 0.93 µM), the AUBC [8] was 32.9 log10CFU/ml.hr and the AUBC [9] was 27.6 log10CFU/ml.hr. For the same compound, the “fT>MIC” value [10] was 7.4%, the Time [11] was 12 h and the “fT>MIC” value [12] was 1%. For the same compound, the “fT>MIC” value [13] was 43%, the fraction unbound [14] was over 0.9 and the log10CFU/ml [15] was 4. For the same compound, the AUBC [16] was 103.5 log10CFU/ml.hr, the Time [17] was 12 h and the AUBC [18] was 28.1 log10CFU/ml.hr. For the same compound, the “fT>MIC” value [19] was 2%, the log10CFU/ml [20] was 3.9 and the AUBC [21] was 93.5 log10CFU/ml.hr. For the same compound, the Time [22] was 3 h, the log10CFU/ml [23] was 3.9 and the “fT>MIC” value [24] was 8.7%. The log10CFU/ml [25] was 4.2, the Activity [26] was “inactive” and the “fT>MIC” value [27] was 12.8%. For the same compound, the “fT>MIC” value [28] was 98%.

From ChEMBL document CHEMBL1255300, “Pharmacodynamics of the antibacterial effect and emergence of resistance to tomopenem, formerly RO4908463/CS-023, in an in vitro pharmacokinetic model of Staphylococcus aureus infection” (Antimicrob Agents Chemother, 2008)
